One series concerns KB. The series is described as follows: Cytotoxicity activity against human KB cells assessed as growth inhibition at 10 ug/ml after 72 hrs sulforhodamine B assay. It counts as functional. Summed up:
(§1)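 Cells kept in RPMI-1640/10% FBS with antibiotics at 37 °C, 5% CO2. Trypsinized cells seeded and given compound from DMSO-diluted stock. Incubated 72 h, then fixed with 10% TCA. Stained 10 min with 0.4% sulforhodamine B in 1% HOAc, washed, dye dissolved in 10 mM Trizma. A515 read; growth relative to net protein increase of controls.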

A further series has as its system A549. The series is described as follows: Cytotoxicity activity against human A549 cells assessed as growth inhibition at 10 ug/ml after 72 hrs sulforhodamine B assay. It is filed as functional. Conditions: A549, 72 h. The method, boiled down: as §1
The subject of the next series is DU-145. The series is described as follows: Cytotoxicity activity against human DU145 cells assessed as growth inhibition at 10 ug/ml after 72 hrs sulforhodamine B assay. It counts as functional. Conditions: DU-145, 72 h. The method, boiled down: as §1
Series [1] is described as follows: Cytotoxicity activity against human KBVIN cells assessed as growth inhibition at 10 ug/ml after 72 hrs sulforhodamine B assay. It is filed as functional. Summed up:
as §1

A short description of series [2]: Antiinflammatory activity against human neutrophil assessed as inhibition of N-formyl-l-methionyl phenylalanine/cytochalasin B-induced superoxide anion generation by spectrophotometry. It counts as functional, cell-based. Summed up: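 Ferricytochrome c (0.5 mg/mL) reduction, SOD-inhibitable, with 1 mM Ca2+. Neutrophils (6 × 10^5 cells/mL) equilibrated 2 min at 37 °C, then drug or 0.1% DMSO for 5 min. Cytochalasin B 1 µg/mL preincubation, then 100 nM FMLP for 3 min. A550 monitored continuously with stirring. IC50 computed; mean ± SEM, n = 3.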

Series [3] in a line: Antiinflammatory activity against human neutrophil assessed as inhibition of N-formyl-l-methionyl phenylalanine/cytochalasin B-induced elastase release. It is filed as functional, cell-based. Summed up: (§2)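 Neutrophils (6 × 10^5/mL) supplemented with 100 µM MeO-Suc-Ala-Ala-Pro-Val-p-nitroanilide, equilibrated 2 min at 37 °C, then given drug or 0.1% DMSO vehicle for 5 min. Activated with 100 nM FMLP plus 0.5 µg/mL cytochalasin B. Absorbance at 405 nm followed continuously. Release expressed as percent of drug-free activated control. IC50 computed; mean ± SEM, n = 3.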

The nature of series [4]: Antiinflammatory activity against mouse […] cells assessed as inhibition of lipopolysaccharide/interferon-gamma induced nitric oxide production. It is filed as functional, cell-based. Conditions: Mus musculus; read-out: EC50. The method, boiled down:
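RAW 264.7 cells in DMEM/10% FCS, passages 9–20. Nitrite induced by LPS (1 µg/mL) plus IFN-γ (50 U/mL) for 18 h with or without compound. Griess reagent (1% sulfanilamide, 0.1% naphthylenediamine in 5% H3PO4) read at OD550. EC50 calculated.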

For a further series, the species on record is Mus musculus. The series is described as follows: (§3) Cytotoxicity against mouse […] cells by MTT assay. It is filed as functional. Summed up:
(§4)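 Viability of RAW 264.7 cells taken as mitochondrial reduction of MTT to formazan. Formazan read at OD550.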

For series [5], the system named is RAW264.7. The series is described as follows: Antiinflammatory activity against mouse RAW264.7 cells assessed as reduction of lipopolysaccharide/interferon-gamma induced PGE2 production at 1 uM by EIA. It is filed as functional. The method, boiled down:
(§5)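 RAW 264.7 macrophages (passages 9–20) stimulated with LPS/IFN-γ; compound tested at 1, 3 and 10 µM. Supernatant PGE2 measured by competitive EIA: anti-PGE2 antibody plus peroxidase-PGE2 tracer, 1 h RT; TMB/H2O2 30 min; H2SO4 stop; A450. Results given as % inhibition.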

Series [6] relates to RAW264.7. The series is described as follows: Antiinflammatory activity against mouse RAW264.7 cells assessed as reduction of lipopolysaccharide/interferon-gamma induced PGE2 production at 3 uM after 18 hrs. It counts as functional. As to conditions: RAW264.7, 18 h. The method, boiled down:
as §5

The subject of series [7] is RAW264.7. The series is described as follows: Antiinflammatory activity against mouse RAW264.7 cells assessed as reduction of lipopolysaccharide/interferon-gamma induced PGE2 production at 10 uM after 18 hrs. It is filed as functional. As to conditions: RAW264.7, 18 h. The method, boiled down: as §5
The nature of series [8]: Antiinflammatory activity against cytochalasin B pretreated human neutrophil assessed as inhibition of elastase release. It counts as functional. The method, boiled down:
as §2

Series [9] is described as follows: Therapeutic index, ratio of CC50 for mouse […] cells to EC50 for inhibition of lipopolysaccharide/interferon-gamma induced nitric oxide production in mouse […] cells. It is filed as cell-based. As to conditions: read-out: TI.
A short description of series [10]: as §3. It counts as functional. The method, boiled down:
as §4

In series [11] the test system is RAW264.7. The series is described as follows: Inhibition of lipopolysaccharide/interferon gamma-induced COX2 expression in mouse RAW264.7 cells by Western blot analysis. It counts as functional, cell-based. The method, boiled down:
(§6)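 RAW 264.7 cells lysed in ice-cold RIPA buffer (25 mM Tris–HCl pH 7.2, SDS, Triton, deoxycholate, protease/phosphatase inhibitors). Protein assayed, run on 7.5% SDS-PAGE and transferred to nitrocellulose. Probed for iNOS or COX2 with HRP-anti-IgG secondary, detected by ECL. Blot re-probed for α-tubulin.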

In series [12] the test system is RAW264.7. The series is described as follows: Inhibition of lipopolysaccharide/interferon gamma-induced iNOS expression in mouse RAW264.7 cells by Western blot analysis. It counts as functional, cell-based. Summed up: as §6
Series [13] deals with Neutrophil. The series is described as follows: Antiinflammatory activity against human neutrophil assessed as inhibition of N-formyl-l-methionyl phenylalanine-induced phosphorylation of JNK by Western blot analysis. It is filed as functional, cell-based. Summed up: (§7)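 Neutrophils given drug for 5 min at 37 °C, then FMLP (0.1 µM) for 0.5 min. Stopped on ice and centrifuged at 4 °C. Pellets lysed in HEPES pH 7.4 Triton buffer with phosphatase and protease inhibitors; 14,000 g 20 min spin. Lysate proteins run on 12% SDS-PAGE, immunoblotted, detected by ECL.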

The test system of series [14] is Neutrophil. The series is described as follows: Antiinflammatory activity against human neutrophil assessed as inhibition of N-formyl-l-methionyl phenylalanine-induced phosphorylation of AKT by Western blot analysis. It counts as functional, cell-based. Summed up: as §7
For series [15], the system named is Radical scavenging activity. The series is described as follows: Antioxidant activity assessed as residual DPPH radical scavenging activity. It counts as functional.

Activity calls are given as the source filed them. The calls are words filed in the database; no cut-off is given here.

`CC(=O)c1nccc2c1[nH]c1ccccc12`: the GI50 (in the series on KB; in the series with A549; in the series on DU-145; in series [1]) was over 40 µM in each case. Also, the IC50 in series [2] is 5.03 µM; in series [3] it was over 30 µM. Moreover, the EC50 in series [4] turned out to be 6.65 µM. The CC50 entry in the series listed under Mus musculus was “Non-toxic”. Moreover, in the series on RAW264.7 [5], the inhibition at 1 µM stood at 0%. The inhibition at 3 µM with RAW264.7 [6] was found to be 0%. In the series with RAW264.7 [7], the inhibition at 10 µM was 59%.
Regarding `COc1cccc(C(=O)c2nccc3c2[nH]c2ccccc23)c1`, the GI50 (in the series with KB; with A549; in the series on DU-145; in [1]) was over 40 µM each time. Moreover, the concentration for half-maximal inhibition (IC50) in series [2] is over 30 µM. In addition, the INH in series [8] is 13.2 µM. Further, the half-maximal effective concentration (EC50) in [4] came out at 2.96 µM. The selectivity ratio in series [9] was 6. Moreover, the midpoint of cytotoxicity in [10], the CC50, lay at 16.3 µM. Moreover, the inhibition at 1 µM in the series on RAW264.7 [5] was 0%. Besides, the inhibition at 3 µM in the series with RAW264.7 [6] turned out to be 71%. Further, in the series with RAW264.7 [7], the inhibition at 10 µM is 98%.
With `Cc1cccc(C(=O)c2nccc3c2[nH]c2ccccc23)c1`, the GI50 (in the series on KB; in the series with A549; with DU-145; in [1]) was over 40 µM throughout. Besides, the IC50 in [2] and in [3] was over 30 µM throughout. The outcome in the series on RAW264.7 [11] and in the series with RAW264.7 [12] was Active. Further, in [4], the EC50 is 0.2 µM. Besides, the selectivity ratio in series [9] worked out at 120. Moreover, in series [10], the CC50 was 23.7 µM. For the same compound, in the series on RAW264.7 [5], the inhibition at 1 µM came out at 97%. The inhibition at 3 µM in the series on RAW264.7 [6] is 100%.
`O=C(O)c1cc2c([nH]c3ccccc32)c(C(=O)c2cccc(Br)c2)n1`: the GI50 (in the series with KB; with A549; with DU-145; in series [1]) was over 40 µM each time. Besides, the figures for the half-maximal inhibitory concentration (IC50) in series [2] and in series [3] were 2.05 µM and 2.78 µM, respectively. Besides, the outcome with RAW264.7 [11] and in the series on RAW264.7 [12] was Active. Moreover, the EC50 in series [4] came to 0.57 µM. Also, the selectivity ratio in series [9] was 51. Moreover, the CC50 in [10] came out at 29.4 µM. Further, the inhibition entry in the series with Neutrophil [13] and in the series with Neutrophil [14] was “Active” in each case. In addition, the inhibition at 1 µM in the series with RAW264.7 [5] stood at 100%. In addition, the inhibition at 3 µM with RAW264.7 [6] turned out to be 100%. Also, in series [15], the outcome was inactive.

For the origin of these results see ChEMBL document CHEMBL1681731, “Synthesis, in vitro anti-inflammatory and cytotoxic evaluation, and mechanism of action studies of 1-benzoyl-β-carboline and 1-benzoyl-3-carboxy-β-carboline derivatives” (Bioorg Med Chem, 2011).
